TNF death inh: blocks TNF-alpha induced death of Jurkat FADD-/- cells. activation (protection from cell death), % at 10 µM. Jurkat FADD-/- TNF necroptosis rescue, ATP luminescence, 24 h; 0 = TNF only, 100 = no-TNF cells. 220,000 tested, 0.068% active;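 active = activation, meaning protection from cell death, of at least 50% relative to plate controls; inactive = activation below 50%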;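 note: necroptosis triggered by 40 ng/mL TNF-alpha added together with compound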
STAT3 activator: STAT3 signaling activation; 190,000 tested, 0.91% active; activation (% of control), % at 5.6 µM; U3A cells, IL-6 STAT3-luciferase reporter, luminescence; 100% = signal with IL-6 EC80 alone;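 active = activation above the screen-wide mean of compound activation plus 3 SD, cut at about 130% in these data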
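Assay system – human STAT1-deficient U3A cells with stable STAT3-luciferase reporter · Also added – IL-6 (33 ng/mL) · Schedule – compound 1 h, then IL-6 6 h at 37 °C · Technique – reporter luminescence signal · Evaluation – % activation versus median of IL-6-stimulated wells · Benchmarks – IL-6-only wells as 100% reference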
L929 necroptosis: L929 zVAD cell death inhibition | L929 zVAD necroptosis rescue, ATP luminescence, 24 h; with zVAD 60 µM | viability rescue, % at 10 µM | 220,000 tested, 0.38% active | AID 1377;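 active = activation, scaled between plate controls, above about 75%, limit read from the data; inactive = activation under that limit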
STAT3 inh: STAT3 signaling inhibition; 190,000 tested, 0.89% active; inhibition, % at 5.5 µM; AID 862; U3A cells, IL-6 STAT3-luciferase reporter, luminescence; host cell line lacks STAT1;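 active = inhibition above the mean inhibition across all screened compounds plus 3 SD, cut at about 44% in these data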
STAT1 blocker: STAT1 signaling inhibition. NIH 3T3 STAT1-luciferase reporter, IFN-gamma, luminescence. inhibition, % at 5.5 µM. 200,000 tested, 0.35% active. AID 920;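 active = inhibition above a set limit, the mean inhibition across all tested compounds plus 3 SD, cut at about 34% in these data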
Hits are given with their value; 0 = inactive; - = no result given. The list is not random: actives were taken first. Their share in the collection is about 2.1%.

SMILES	TNF death inh	STAT3 activator	L929 necroptosis	STAT3 inh	STAT1 blocker
O=C(c1cnn(-c2ccccc2)c1)c1ccccc1O	0	0	0	0	0
CCOC(=O)C1=C(C(F)(F)F)Nc2ncnn2C1c1ccc(OC)c(OC)c1OC (centres undefined)	0	0	0	0	0
O=C(O)c1cccc(-c2nc3ccccc3[nH]2)c1	0	0	0	65.2	54.9
COCCNC(=O)c1ccc2snnc2c1	0	0	0	0	0
O=C1CC(N2CCC(c3nc4ccccc4o3)CC2)C(=O)N1c1ccc(F)cc1 (centres undefined)	0	0	0	0	0
Cc1nc2cc(-c3ccccc3)sc2c(=O)n1N	0	0	0	99	86
COc1ccc(C2=Nn3c(nnc3-c3ccccc3)SC2)cc1OC	0	134	0	0	0
CCOC(=O)c1csc(NC(=O)c2ccc(S(=O)(=O)N(C)C)cc2)n1	0	0	0	0	0
COc1ccccc1-c1cc(C(F)(F)F)nc(S(=O)(=O)CCCC(=O)Nc2cc(C)on2)n1	0	0	0	0	35
CCCC(=O)Nc1ccc(C#Cc2ccccc2)cc1	0	146.5	0	0	0
CCCC(=O)Nc1ccc(NC(=O)c2ccccc2Cl)nc1	0	0	0	0	0
Cc1ccc(Nc2nc(N)nc(-c3oc4ccccc4c3C)n2)cc1	0	154.2	0	0	0
c1c2c(cc3sc(N4CCOCC4)nc13)OCO2	0	0	0	0	0
Cc1cc(NC(=O)CCC(=O)N(CC(=O)NC2CCCC2)Cc2ccc(F)cc2)no1	0	0	0	0	0
O=C(Nc1ccc(Oc2ccccc2)cc1)C1CC1	0	0	0	0	0
Cc1ccc([N+](=O)[O-])cc1N=Nc1c(-c2ccc([N+](=O)[O-])cc2)[nH]n(C(N)=S)c1=O	0	0	0	45.5	35.0
O=[N+]([O-])c1ccccc1/C=N/n1c(C2CCCCC2)n[nH]c1=S	0	0	0	0	0
Cc1sc(NC(=O)c2cccs2)c(C(N)=O)c1C	0	0	75	0	0
Nc1ccc(C(=O)OCc2nc3ccccc3s2)cc1	0	0	0	0	0
O=C(CSc1ccsc1[N+](=O)[O-])NCCc1ccccc1	0	135.5	0	0	0
CSc1ccccc1NC(=O)Nc1cccc(F)c1	0	0	0	0	0
CCCc1[nH]nc2c1C1(C(=O)N(CC)c3ccccc31)C(C#N)=C(N)O2 (centres undefined)	0	0	0	0	0
CC1CN(C(=O)c2ccc(COc3ccc(C(C)C)cc3)o2)CC(C)O1 (centres undefined)	0	133.0	0	0	0
O=c1[nH]c(=O)n(Cc2ccco2)c2c1C(C(F)(F)F)(C(F)(F)F)N=C(c1ccc(F)cc1)N2	0	0	0	50.6	44.9
O=C(OCc1nc2ccccc2s1)c1cc2ccccc2oc1=O	0	134.4	0	0	0
SMILES	TNF death inh	STAT3 activator	L929 necroptosis	STAT3 inh	STAT1 blocker
Cc1csc(NC(=O)/C=C/c2ccc3c(c2)OCO3)n1	0	0	0	88.0	43.6
COc1ccc(-c2nnc3n2N=C(C)CS3)cc1OC	0	0	0	0	0
Cc1c(/C(O)=C2/C(=O)C(=O)N(CCN3CCOCC3)C2c2ccccn2)cnn1-c1ccccc1 (centres undefined)	0	0	0	87.8	90.5
CC1(C)Oc2ccc3ccc(=O)oc3c2-c2cn[nH]c21	0	0	75.3	0	0
CCCCOc1ccc(-c2nnc(-c3ccncc3)o2)cc1	0	0	0	0	0
CC(=O)c1c(C)nc(-c2ccccc2)nc1NC(=O)Cc1ccccc1	0	0	0	0	0
COc1cc(C2CC(=O)Nc3ccccc3S2)cc(OC)c1OC (centres undefined)	0	0	0	0	0
COc1ccccc1NC(=O)CN1CC(=O)Nc2ccccc21	0	134	0	0	0
C(=C\c1nc2ccccc2[nH]1)/c1ccccc1	0	0	0	81.9	43.0
O=C(Cc1cccs1)Nc1cccc(-c2ccc3nncn3n2)c1	0	0	0	0	0
CCC1(C)N=C(c2ccc3c(c2)OCO3)CC(c2ccccc2O)N1 (centres undefined)	0	144	0	0	0
CCOc1cc(C(=O)Nc2cccc(C(C)=O)c2)ccc1OCC(=O)N1CCCCC1	0	0	0	0	0
O=c1[nH]c(=O)n(Cc2ccccc2)c2c1C(C(F)(F)F)(C(F)(F)F)N=C(c1ccco1)N2	0	0	0	0	0
COc1ccc(C(O)P(=O)(OCc2ccccc2)c2ccc(N(C)C)cc2)cc1 (centres undefined)	0	-	0	-	-
CSc1ccc(-c2cc(=O)c3ccccc3o2)cc1	0	141.0	0	0	0
C#CC(=O)N(c1ccc(OC)cc1OC)C(C(=O)NC1CCCC1)c1cccs1 (centres undefined)	0	0	0	83.5	87.6
CC[n+]1c(/C=C2/C=C(C)CC(C)C2)sc2ccccc21 (centres undefined)	0	0	0	0	0
Cn1c(Oc2ccc(F)cc2F)c(C=O)c2ccccc21	0	0	0	0	0
CC(=O)Nc1nonc1NC(C)=O	0	0	0	0	0
COc1ccc(/C=C/C(=O)C(C(N)=O)=C2SCCS2)cc1	0	0	0	0	0
COc1ccc(NC(=S)Nc2cc(C)ccn2)c(OC)c1	0	141	0	0	0
O=C(NCc1c(Cl)cccc1Cl)c1ccc2nnsc2c1	58.3	-	0	-	-
Cc1ccc(-c2nnc(N(C)C(=O)C3CCCO3)s2)cn1 (centres undefined)	0	0	0	0	0
CC(=O)Nc1cc(OC(C)=O)c2nonc2c1OC(C)=O	0	0	0	0	95
Cc1ccc(Oc2c(C=O)c3ccccc3n2C)cc1	0	144.8	0	0	0
SMILES	TNF death inh	STAT3 activator	L929 necroptosis	STAT3 inh	STAT1 blocker
O=C(CCC(=O)c1ccc(Br)cc1)Nc1cccc(C(F)(F)F)c1	0	0	91	0	0
CCCOc1ccc2cc(-c3ccccn3)c(=O)oc2c1	0	0	0	98.5	39.0
c1ccn2cc(-c3ccc4c(c3)OCCO4)nc2c1	0	0	0	89.9	59.6
Cc1noc(C)c1COC(=O)CCCc1c[nH]c2ccccc12	0	133.7	0	0	0
COc1ccc(C(=O)Nc2ccc(Cl)c(Cl)c2)c(OC)n1	0	136.4	0	0	0
Clc1ccccc1-c1nnc(-c2cccs2)o1	0	0	0	0	0
Cc1ccc(-c2nnc(Nc3ccccc3)o2)cc1	0	0	0	100.6	72.0
CC(C)(C)S(=O)(=O)c1ccc2nc3c(n2c1)CCCC3	0	0	0	0	0
CCCOc1ccc(C(=O)Nc2ccc(N3CCN(C(C)=O)CC3)cc2)cc1	0	0	0	0	0
COc1cc(OC)c(OC)cc1/C=C/c1cc(C(F)(F)F)[nH]c(=O)n1	0	0	0	0	0
CCOc1cc(S(=O)(=O)N2CCC(c3nc4ccccc4s3)CC2)c(OCC)cc1S(=O)(=O)N1CCCCC1	0	0	0	0	0
COc1cc(NC(=O)c2cc(C(C)C)on2)cc(OC)c1OC	0	0	0	0	0
O=C(c1ccccc1)C1C(c2ccccc2)C1[N+](=O)[O-] (centres undefined)	0	-	0	-	-

Screening data deposited in PubChem by several laboratories.
